Experimental data: ChEMBL document CHEMBL3259617, “Design, synthesis, and biological evaluation of (e)-3,4-dihydroxystyryl aralkyl sulfones and sulfoxides as novel multifunctional neuroprotective agents” (J Med Chem, 2014)
Active and inactive are the calls of the source. No cut-off for these calls is given here.

Columns and labels:
[1] = tested on: Radical scavenging activity; test: Antioxidant activity assessed as DPPH free radical scavenging effect after 30 mins by spectrophotometric analysis; assay type: functional
Procedure, shortened: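 Compounds and DPPH both in ethanol; equal volumes of test solution and 0.2 mM DPPH solution mixed; control was ethanol plus DPPH. Tested over 1−50 μM. Inhibition % = (A₀ − A_c)/A₀ × 100; IC50 by linear regression. Triplicate wells, three independent runs; vitamin C as reference.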

PC-12 [2] = test: Neuroprotective activity against H2O2-induced damage in rat PC12 cells assessed as cell viability at 5 uM preincubated for 3 hrs followed by H2O2 challenge measured after 5 hrs by MTT assay; assay type: functional, cell-based
Procedure, shortened: (§1)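 PC12 cells in high-glucose DMEM with 10% FBS, 5% horse serum and antibiotics, 37 °C, 5% CO₂, seeded at 4 × 10⁵ cells mL⁻¹. Pretreated 3 h with compounds (DMSO, diluted in medium), then challenged with H₂O₂ at final 500 μM for 5 h. MTT absorbance at 570 nm; viability relative to untreated cells (100%); mean ± SD, n = 3.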

PC-12 [3] = test: Neuroprotective activity against 6-OHDA-induced damage in rat PC12 cells assessed as cell viability at 40 uM preincubated for 3 hrs followed by 6-OHDA challenge measured after 48 hrs by MTT assay; assay type: functional, cell-based
Procedure, shortened: (§2)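 PC12 cells grown in high-glucose DMEM with 10% FBS, 5% horse serum and penicillin/streptomycin, 5% CO₂, 37 °C. Seeded at 4 × 10⁵ cells mL⁻¹. Compounds (DMSO stock diluted in medium) applied for 3 h, then 6-OHDA at final 400 μM for 48 h. MTT read at 570 nm; viability given as % of untreated cells; mean ± SD, n = 3.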

[4] = Antineuroinflammatory activity in mouse BV2 cells assessed as inhibition of LPS-induced nitric oxide production preincubated for 3 hrs followed by LPS challenge measured after 24 hrs by Griess assay; assay type: functional, cell-based; details: BV-2
Procedure, shortened: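 BV2 microglia grown in high-glucose DMEM with 10% FBS and penicillin/streptomycin, 5% CO₂, 37 °C. Seeded at 4 × 10⁵ cells mL⁻¹. Compounds in DMSO, diluted in medium, added for 3 h before LPS (final 100 nM). Nitrite in medium read with an NO assay kit at 540 nm after 24 h. Inhibition calculated against the LPS-only and normal controls. IC50 obtained by linear regression.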

[5] = Cytotoxicity against mouse BV2 cells assessed as cell viability by MTT assay; assay type: cell-based, BV-2; design: concentration or dose not given beside the values; details: read-out: Activity
[6] = Permeability of the compound at 5 mg/mL after 18 hrs by PAMPA; assay type: physicochemical; details: read-out: permeability
PC-12 [7] = test: Neuroprotective activity against H2O2-induced damage in rat PC12 cells assessed as cell viability at 2.5 uM preincubated for 3 hrs followed by H2O2 challenge measured after 5 hrs by MTT assay; assay type: functional, cell-based; procedure, shortened: as §1
PC-12 [8] = test: Neuroprotective activity against 6-OHDA-induced damage in rat PC12 cells assessed as cell viability at 5 to 10 uM preincubated for 3 hrs followed by 6-OHDA challenge measured after 48 hrs by MTT assay; assay type: functional, cell-based; procedure, shortened: as §2

IC50 [1] [µM] | IC50 [4] [µM] | Papp at 18 h, 5 mg/mL [6] [×10⁻⁶ cm/s] | Compound | Activity (PC-12 [2]) | Activity (PC-12 [3]) | viability [5] [%] | Activity (PC-12 [7]) | Activity (PC-12 [8])
9.1 | 11.9 | 6.4 | COc1ccc(CS(=O)(=O)/C=C/c2ccc(O)c(O)c2)cc1 | Active | Active | > 90 | – | –
– | – | – | O=C(/C=C/c1ccc(O)c(O)c1)OCCc1ccccc1 | Active | Active | – | Active | Active
11.6 | 42.6 | 5 | [O-][S+](/C=C/c1ccc(O)c(O)c1)CCc1ccccc1 (stereo unspecified) | – | Active | > 90 | – | Active
9.9 | 9.3 | 5.8 | CC(C)(C)c1ccc(C[S+]([O-])/C=C/c2ccc(O)c(O)c2)cc1 (stereo unspecified) | Active | inactive | > 90 | – | –
7.8 | 15.5 | 4.2 | [O-][S+](/C=C/c1ccc(O)c(O)c1)Cc1ccc(C(F)(F)F)cc1 (stereo unspecified) | Active | Active | > 90 | – | –
5.8 | 15.9 | 4.3 | O=S(=O)(/C=C/c1ccc(O)c(O)c1)Cc1ccc(C(F)(F)F)cc1 | Active | Active | > 90 | – | Active
14.4 | 28.6 | 9.1 | [O-][S+](/C=C/c1ccc(O)c(O)c1)CCCc1ccccc1 (stereo unspecified) | Active | Active | > 90 | – | –
8.8 | 11.7 | 3.3 | O=S(=O)(/C=C/c1ccc(O)c(O)c1)Cc1ccc(Cl)cc1 | Active | Active | > 90 | – | –
10.5 | 30.6 | 5.7 | O=S(=O)(/C=C/c1ccc(O)c(O)c1)CCc1ccccc1 | Active | Active | > 90 | – | –
11.5 | 33 | 4.3 | COc1ccc(C[S+]([O-])/C=C/c2ccc(O)c(O)c2)cc1 (stereo unspecified) | Active | Active | > 90 | – | –
8.1 | 14 | 4.1 | [O-][S+](/C=C/c1ccc(O)c(O)c1)Cc1ccc(Cl)cc1 (stereo unspecified) | Active | Active | > 90 | – | –
9.5 | 12.6 | 4.7 | CC(C)(C)c1ccc(CS(=O)(=O)/C=C/c2ccc(O)c(O)c2)cc1 | Active | inactive | > 90 | Active | –
14.7 | 50.3 | 4.9 | [O-][S+](/C=C/c1ccc(O)c(O)c1)Cc1ccccc1 (stereo unspecified) | Active | Active | > 90 | – | –
9.9 | 10.5 | 4.1 | O=S(=O)(/C=C/c1ccc(O)c(O)c1)CCCc1ccccc1 | Active | Active | > 90 | Active | –
17.2 | 19.8 | 4.1 | O=S(=O)(/C=C/c1ccc(O)c(O)c1)CCCCc1ccccc1 | – | Active | > 90 | – | –
8.1 | 11.6 | 10.1 | O=S(=O)(/C=C/c1ccc(O)c(O)c1)Cc1ccccc1 | Active | Active | > 90 | – | –
16.2 | 36.8 | 4.5 | [O-][S+](/C=C/c1ccc(O)c(O)c1)CCCCc1ccccc1 (stereo unspecified) | – | Active | > 90 | – | –
